Mdm2 ligase inh: Mdm2 E3 ligase (human) inhibition; signal enhancement, % at 5 µM; 210,000 tested, 0.11% active; AID 1230; cell-based MDM2 ubiquitination luciferase reporter, 2 h; 0 = plate control, 100 = twice control, blank-subtracted;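 active = signal enhancement of 30% or more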;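 note: luminescence tracks abundance of the self-degrading MDM2-luciferase fusion protein; higher signal means inhibition of MDM2 E3 ligase activity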
Target sequence (Q00987 whole entry, looked up, the tested form may be a part): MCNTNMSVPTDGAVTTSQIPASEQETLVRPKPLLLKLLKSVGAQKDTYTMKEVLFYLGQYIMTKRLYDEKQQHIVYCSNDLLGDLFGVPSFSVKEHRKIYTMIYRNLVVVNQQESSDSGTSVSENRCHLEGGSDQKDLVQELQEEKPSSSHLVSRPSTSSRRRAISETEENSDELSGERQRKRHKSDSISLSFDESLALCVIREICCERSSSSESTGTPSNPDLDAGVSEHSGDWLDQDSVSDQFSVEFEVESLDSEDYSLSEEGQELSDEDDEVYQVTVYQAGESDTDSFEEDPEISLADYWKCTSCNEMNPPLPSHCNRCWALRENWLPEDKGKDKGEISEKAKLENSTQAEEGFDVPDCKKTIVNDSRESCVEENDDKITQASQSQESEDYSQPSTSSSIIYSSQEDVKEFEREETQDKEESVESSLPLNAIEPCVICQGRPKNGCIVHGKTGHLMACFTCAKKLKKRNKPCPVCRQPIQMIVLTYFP
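Test system: stable mammalian line carrying autodegrading MDM2–luciferase fusion reporter; quantity: 2000 cells in each well; times: 4 h cell settling then 2 h compound exposure, 37 °C; detection: luminescence with SteadyLite reagent, 15 min at room temperature; evaluation: percent signal gain over controls, blank-subtracted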
S1P4 antag: blocks the human S1P4 receptor | O95977 | 220,000 tested, 0.26% active | S1P4-expressing cells, antagonist mode, reporter read-out | AID 1510 | inhibition, % at 4.98 µM; in the data active = inhibition above about 29%
S1P4 agonist: activates the human S1P4 receptor; O95977; S1P4-expressing cell line, agonist reporter assay; activation, % at 4.98 µM; 220,000 tested, 0.35% active; AID 1509; in the data active = activation above about 11%
L major viab: Leishmania major promastigote growth inhibition. Leishmania major promastigotes, resazurin fluorescence viability. 200,000 tested, 9% active. inhibition, % at 10 µM; in the data active = inhibition above about 50%;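 note: promastigotes grown with compound for 44 hours at 28 °C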
S1P3 antagonist: antagonists of human S1P3 receptor. 170,000 tested, 0.27% active. AID 485. inhibition, % at 4.98 µM. CHO S1P3 NFAT-BLA reporter, FRET fluorescence, antagonist mode;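 active = inhibition above the plate cutoff, the mean inhibition of test wells on that plate plus 3 SD, cut at about 28% in these data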;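 note: cells challenged with S1P at its EC80 of 0.8 µM; blue over green emission ratio from cleaved BLA substrate after 4 h stimulation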
Of the large screens only hits and unclear results are named; the others gave an inactive call. Only a selection was taken, and hits are over-represented in it overall.

CC(C)OC(=O)CSc1nnc(-c2ccccc2)n1N	none (no result: S1P3 antagonist)
COc1cc2c(cc1NC(=O)CSc1nc3ccc(C)cc3[nH]1)oc1ccccc12	L major viab 65.2
O=C(c1ccc(Br)o1)N1CCN(c2ccc3nnc(-c4ccc(F)cc4)n3n2)CC1	none (no result: S1P3 antagonist)
CC1CCN(CC(O)COCCOc2ccc(Br)cc2)CC1 (configuration not stated)	L major viab 82
CC1CN(C(=O)c2ccccc2)C(=Nc2cccc(S(=O)(=O)N(C)C)c2)S1 (configuration not stated)	L major viab 83
Cc1ccc(Nc2nc(N3CCN(C)CC3)nc(N)c2[N+](=O)[O-])cc1C	L major viab 97.3
COc1ccc(CCNC(=O)CCCN2C(=O)c3ccccc3C2=O)cc1	none
N#Cc1cnn2c3c(cnc12)C(=O)N1CCc2ccccc2C1C3 (configuration not stated)	none
Cc1ccc(N=Cc2cc(Cl)cc(Cl)c2O)nc1	none
Cc1ccc(C)c(NC(=O)CN(C)C(=O)COc2ncnc3sccc23)c1	L major viab 58.5
COc1ccc(Cn2c(SCc3cc(C)ccc3C)nc3cc(OC)c(OC)cc3c2=N)cc1	L major viab 101 (no result: S1P3 antagonist)
COc1ccc(NC(=O)CCN2CCOCC2)c(OC)c1	none
CCOC(=O)C1CCN(Cc2ccc(O)c(OC)c2)CC1	L major viab 84
O=C(CCCn1c(=S)[nH]c2cc3c(cc2c1=O)OCO3)N1CCN(c2ccc(Cl)cc2)CC1	L major viab 56.0 (no result: S1P3 antagonist)
O=C(c1ccc(F)cc1)C(CN1CCOCC1)c1ccccc1 (configuration not stated)	L major viab 101
O=c1oc(-c2cccs2)nc2sc3c(c12)CCCC3	none (no result: S1P3 antagonist)
O=C(NCc1ccco1)c1ccc(N2CCCCC2)c([N+](=O)[O-])c1	L major viab 63
O=C(NNC(=S)NCc1ccc(Cl)cc1)c1ccc2c(c1)OCO2	none
CCC(=O)c1ccc(OCC(O)Cn2cnc3ccccc32)cc1 (configuration not stated)	none
O=C(CCCn1c(=S)[nH]c2cc3c(cc2c1=O)OCO3)N1CCN(c2ccccc2)CC1	none (no result: S1P3 antagonist)
Cc1ccc2c(c1)[C@@H]1CN(C)CC[C@@H]1N2S(=O)(=O)c1ccc([N+](=O)[O-])cc1	none (no result: S1P3 antagonist)
CC1CC(C)CN(CCOc2ccc(Br)cc2)C1 (configuration not stated)	L major viab 82
COc1cnc(-c2ccccc2)nc1Oc1ccccc1C	none (no result: Mdm2 ligase inh, S1P3 antagonist)
CCn1c(N)nc2c1c(=O)n(C)c(=O)n2C	none
O=C(CN1CCCCCCC1)N/N=C/c1ccc(F)cc1F	L major viab 60.6
c1cc(C2CCN(Cc3nc(-c4ccc5c(c4)OCO5)no3)CC2)ccn1	L major viab 95
CCOc1ccc(N(Cc2ccccc2F)C2=NC3CS(=O)(=O)CC3S2)cc1 (configuration not stated)	none
CC(=O)Nc1ccc(SCC(=O)c2cc(C)n(-c3ccccc3F)c2C)cc1	L major viab 80.8
N=c1c2c(-c3ccccc3)c(-c3ccccc3)n(Cc3ccco3)c2ncn1Cc1ccco1	L major viab 100.2
CN(C)CCCNc1ccc(-c2nn(C)c(=O)c3ccccc23)cc1[N+](=O)[O-]	L major viab 100.2
CN=c1scc(-c2ccccc2F)n1/N=C/c1ccc(O)c(O)c1O	none
COc1cccc(Nc2nc(-c3cccs3)nc3ccccc23)c1	L major viab 99
CCOc1nc(Nc2ccc([N+](=O)[O-])cc2)nc(NC(C)(C)C)n1	L major viab 74
C/C(=N\Nc1ccc([N+](=O)[O-])cc1[N+](=O)[O-])C(C)(C)C(C(=O)O)C(=O)O	none
O=C(O)c1ccccc1-c1ccccc1C(=O)NNc1ccc([N+](=O)[O-])cc1	none (no result: L major viab)
CN(/N=C/c1ccc([N+](=O)[O-])o1)c1ccccc1	L major viab 71
O=C(CCCCN1CCCCC1)c1ccc2c(c1)Cc1ccccc1-2	L major viab 100
CCC1(C)Cc2ccccc2-c2nc(NCCCO)[nH]c(=O)c21 (configuration not stated)	none (no result: L major viab)
O=C(NCc1ccccn1)C1C2C=CC(C2)C1C(=O)Nc1ccc(F)cc1 (configuration not stated)	L major viab 75.5 (no result: S1P3 antagonist)
Cc1nn(Cc2ccc(Cl)c(Cl)c2)c(C)c1NC(=O)c1cn(-c2ccccc2)nc1-c1ccccc1	L major viab 77 (no result: S1P3 antagonist)
CC(=O)Nc1cccc(C(=O)/C=C/c2ccc(Br)cc2)c1	L major viab 100
COc1ccc(-n2cc(CNCC3CCOCC3)c(-c3cccc(F)c3)n2)cc1	L major viab 87
O=S(=O)(c1ccc(NC(=S)N/N=C/c2c3ccccc3cc3ccccc23)cc1)N1CCOCC1	L major viab 95 (no result: Mdm2 ligase inh)
Cc1ccccc1NC(=O)CNC(=O)c1ccc(C(F)(F)F)cc1	L major viab 62
COc1ccc(C(=O)OCCN2CCCCC2)cc1	none
N#CC(c1ccc(O)cc1)c1ncc(C(F)(F)F)cc1Cl (configuration not stated)	none
Cc1ccc(S(=O)(=O)NCCCN2CCOCC2)cc1C	L major viab 88
Cc1cccc(C(=O)Oc2ccccc2/C=N/Nc2ccc([N+](=O)[O-])cc2)c1	L major viab 98.1
C/C(=N\NC(=O)c1ccc(Cn2cc(Br)cn2)o1)c1cccc(NC(=O)C(C)C)c1	L major viab 89.6
Cc1ccc(CNC(=O)C2CCCN(C(=O)N(C)C)C2)cc1 (configuration not stated)	L major viab 86 (no result: S1P3 antagonist)
COc1cc(C)c(NC(=O)C(=S)NCCc2ccccc2)cc1C	none
COc1cccc(/C=C2/CN(C)CC3=C2OC(N)=C(C#N)C3c2cccc(OC)c2)c1 (configuration not stated)	L major viab 53 (no result: S1P3 antagonist)
C=CCc1ccccc1OCC(O)CNC(=O)c1ccccc1C(=O)O (configuration not stated)	none (no result: L major viab)
CC(C)CNC(=O)c1cccc(NC(=O)COc2ccc([N+](=O)[O-])cc2)c1	none
Cc1nc(NC(=O)CN2CCOCC2)sc1-c1ccccc1	L major viab 51 (no result: S1P3 antagonist)
COc1ccc(NC(=O)C(OC)c2ccccc2)cc1Cl (configuration not stated)	none
COc1cc(CNCCN2CCOCC2)ccc1OCc1ccccc1Cl	L major viab 92 (no result: S1P3 antagonist)
CC1CC(=O)C2=C(C1)Nc1ccccc1SC2c1ccc(F)cc1 (configuration not stated)	L major viab 68
CCNc1nc(NC(C)C)nc(N(C#N)Cc2ccccc2)n1	none
CCOC(=O)Cn1c(=NC(=O)c2ccc([N+](=O)[O-])s2)sc2ccccc21	L major viab 79.6
Cn1c(=O)c2c(SCC(=O)N3CCCc4ccccc43)nc(C3CC3)nc2n(C)c1=O	L major viab 61
CCOC(=O)c1ccc(NC(=O)c2cccc(S(=O)(=O)N3c4ccccc4CC3C)c2)s1 (configuration not stated)	L major viab 99.2
COc1ccc(OC)c(/C=C/C(=O)OCC(=O)Nc2cccc(C(C)=O)c2)c1	L major viab 66
CC(=O)Nc1nc(C)c(Oc2ccc(C)cc2)c(=O)[nH]1	none (no result: L major viab)
O=C(O)c1cccnc1SCC(=O)N1CCCc2ccccc21	none (no result: L major viab)

Screening data from PubChem BioAssay.
